Results: ChEMBL document CHEMBL2034928, “Synthesis of [(11)C]dehydropravastatin, a PET probe potentially useful for studying OATP1B1 and MRP2 transporters in the liver” (Bioorg Med Chem, 2012)

Key:
Intestine [1] = assay: Drug uptake in Sprague-Dawley rat intestine at 22 MBq/body, iv administered as bolus coadministered with rifampicin measured after 60 mins by PET analysis; format: ADME, organism-based; details: in vivo, 1 h
Procedure, shortened: (§1)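 Rats were anesthetized with 1.5% isoflurane in nitrous oxide/oxygen (7/3). The 11C tracer (approx. 22 MBq per animal) was given as an IV bolus through a tail-vein catheter, followed by a 60 min microPET emission scan. Regions of interest were set on liver, intestine, kidney and urinary bladder. Uptake was decay-corrected to injection time and expressed as % dose/tissue or % dose/mL blood, normalized to injected radioactivity. Rifampicin was infused at 1.5 µmol/min/kg where applied.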

Liver [2] = assay: Drug uptake in Sprague-Dawley rat liver at 22 MBq/body, iv administered as bolus coadministered with rifampicin measured after 2 mins by PET analysis; format: ADME, organism-based; details: in vivo; procedure, shortened: as §1
[3] = Drug uptake in Sprague-Dawley rat urinary bladder at 22 MBq/body, iv administered as bolus measured after 60 mins by PET analysis; format: ADME, organism-based; details: in vivo, 1 h; procedure, shortened: as §1
Intestine [4] = assay: Drug uptake in Sprague-Dawley rat intestine at 22 MBq/body, iv administered as bolus measured after 60 mins by PET analysis; format: ADME, organism-based; details: in vivo, 1 h; procedure, shortened: as §1
Liver [5] = assay: Drug uptake in Sprague-Dawley rat liver at 22 MBq/body, iv administered as bolus measured up to 2 mins by PET analysis; format: ADME, organism-based; details: in vivo; procedure, shortened: as §1
Kidney = assay: Drug uptake in Sprague-Dawley rat kidney at 22 MBq/body, iv administered as bolus measured up to 2 mins by PET analysis; format: ADME, organism-based; details: in vivo; procedure, shortened: as §1
Blood [6] = assay: Drug metabolism in Mrp2 hereditary-deficient Sprague-Dawley rat blood assessed as radiometabolite formation at 22 MBq, iv administered as bolus within 20 mins by PET analysis; format: ADME, organism-based; details: in vivo
Procedure, shortened: (§2)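 Radiometabolite analysis, run apart from the PET scans. Blood, liver homogenate and bile were mixed with an equal volume of acetonitrile and centrifuged at 12,000 rpm for 2 min at 4 °C. The supernatant was diluted with mobile phase and run on reversed-phase HPLC (10 mM ammonium acetate/acetonitrile gradient, 2.0 mL/min). Detection was UV 254 nm plus a NaI(Tl) positron detector, reading intact tracer against metabolites.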

Liver [7] = assay: Drug metabolism in Mrp2 hereditary-deficient Sprague-Dawley rat liver assessed as radiometabolite formation at 22 MBq, iv administered as bolus within 20 mins by PET analysis; format: ADME, organism-based; details: in vivo; procedure, shortened: as §2
[8] = Drug metabolism in Mrp2 hereditary-deficient Sprague-Dawley rat bile assessed as radiometabolite formation at 22 MBq, iv administered as bolus within 20 mins by PET analysis; format: ADME, organism-based; details: in vivo; procedure, shortened: as §2
Blood [9] = assay: Drug metabolism in Mrp2 hereditary-deficient Sprague-Dawley rat blood assessed as radiometabolite formation at 22 MBq, iv administered as bolus at 2 mins by PET analysis; format: ADME, organism-based; details: in vivo; procedure, shortened: as §2
Blood [10] = assay: Drug uptake in Mrp2 hereditary-deficient Sprague-Dawley rat blood at 22 MBq, iv administered as bolus after 20 mins by PET analysis; format: ADME, organism-based; details: in vivo; procedure, shortened: as §1
Liver [11] = assay: Drug uptake in Mrp2 hereditary-deficient Sprague-Dawley rat liver at 22 MBq, iv administered as bolus after 20 mins by PET analysis; format: ADME, organism-based; details: in vivo; procedure, shortened: as §1
[12] = Drug uptake in Mrp2 hereditary-deficient Sprague-Dawley rat bile at 22 MBq, iv administered as bolus after 20 mins by PET analysis; format: ADME, organism-based; details: in vivo
Hepatocyte [13] = assay: Metabolic stability in human hepatocytes; format: ADME, cell-based
Hepatocyte [14] = assay: Metabolic stability in rat hepatocytes; format: ADME, cell-based

Drug uptake (Intestine [1]): Not Active
Drug uptake (Liver [2]): Not Active
Drug uptake [3]: 1.51%
Drug uptake (Intestine [4]): 67.9%
Drug uptake (Liver [5]): Active
Drug uptake (Kidney): Active
Drug metabolism (Blood [6]): Active
Drug metabolism (Liver [7]): Active
Drug metabolism [8]: Active
Drug metabolism (Blood [9]): Active
Drug uptake (Blood [10]): Active
Drug uptake (Liver [11]): Active
Drug uptake [12]: Active
Stability (Hepatocyte [13]): Stable
Stability (Hepatocyte [14]): Stable
Compound: C/C(=C\[11CH3])C(=O)O[C@H]1C[C@H](O)C=C2C=C[C@H](C)[C@H](CC[C@@H](O)C[C@@H](O)CC(=O)[O-])[C@H]21.[Na+]
